# Reference: PubChem BioAssay AID602416 (Sanford-Burnham Center for Chemical Genomics, 2012)
# Activity calls are given as the source filed them.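 How the source made its calls: active means mean EC50 at or below 20 µM; inactive means the rest.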
# Target: CHO-XBP1 luciferase reporter, IRE1-XBP1 activation, luminescence
# Assay: XBP1 luciferase reporter activation in CHO cells – cell-based, luminescence, set 3, counter-screen for apoptotic UPR arm activator project, SAR follow-up (AID 602416)
# How it was run: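 System: CHO cells stably expressing XBP1 luciferase reporter, IRE1-XBP1 arm. Doses: compound dilution series, final DMSO at most 1%. Timing: 6 h compound treatment, 37 °C. Technique: luciferase luminescence with Steady-Glo reagent.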
row,EC50,SMILES
1,> 80 µM (inactive),CC1(C)CCN(S(=O)(=O)c2ccc(NC(=O)c3ccc([N+](=O)[O-])o3)cc2)CC1
2,> 80 µM (inactive),O=C(Nc1ccc(S(=O)(=O)N2CCC(F)CC2)cc1)c1ccc([N+](=O)[O-])o1
3,> 80 µM (inactive),O=C(Nc1ccc(S(=O)(=O)N2CCC(Cl)CC2)cc1)c1ccc([N+](=O)[O-])o1
4,> 80 µM (inactive),CC1CCN(S(=O)(=O)c2ccc(NC(=O)c3ccc([N+](=O)[O-])o3)cc2)CC1
5,> 80 µM (inactive),O=C(Nc1ccc(S(=O)(=O)N2CCCCC2)cc1)c1ccc([N+](=O)[O-])o1
6,> 80 µM (inactive),CC(C)(C)C1CCN(S(=O)(=O)c2ccc(NC(=O)c3ccc([N+](=O)[O-])o3)cc2)CC1
